# Screening data deposited in PubChem BioAssay by several laboratories.
# EBNA-1 inhibitor: blocks EBNA-1 binding to DNA. EBNA-1 DNA binding, fluorescence polarization. inhibition, % at 14.8 µM. 300,000 tested, 0.34% active. AID 1950; in the data active = inhibition above about 28%
# HCV NS3 hel inh: inhibitors of Hepatitis C virus NS3 helicase; NS3 helicase DNA unwinding, Cy5 molecular beacon fluorescence; inhibition, % at 10.9 µM; 290,000 tested, 0.56% active;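 active = inhibition above the mean of all tested compounds plus 3 SD, set per campaign, cut at about 35% in these data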;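 also: 0% = DMSO wells and 100% = thioflavine S control wells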
#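 System: Hepatitis C virus NS3 helicase domain fragment enzyme | Reagent: Annealed dual-labelled DNA beacon duplex, ATP-started | Compound dosing: 10.9 µM single point, 0.8% DMSO | Incubation: 1 h reaction at 25 °C, ATP-initiated | Technique: Cy5 fluorescence | Evaluation: Percent inhibition from t60/t0 fluorescence ratio | Benchmarks: Low DMSO, high thioflavine S at 110 µM | Replication: Singlicate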
# FID counter: displaces DNA intercalator in HCV helicase counter-screen; DNA fluorescent intercalator displacement, fluorescence; inhibition, % at 7.9 µM; 290,000 tested, 0.17% active; AID 1845; in the data active = inhibition above about 37%;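 also: 0% = vehicle and 100% = reference compound; higher means more ethidium bromide displaced from hairpin DNA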
# FGF22 binding: shifts melting point of recombinant human FGF22. recombinant FGF22 thermal shift, SYPRO orange fluorescence; percent of sucrose octasulfate shift, DMSO zero. AID 651658. activity (Tm shift, normalised), % at 9.99 µM. Q9HCT0. 340,000 tested, 1.5% active;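 active = mean Tm shift, scaled 0 neutral to 100 positive control, at about 1.3% or above, every replicate too, limit read from the data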
# Target sequence (Q9HCT0 whole entry, looked up): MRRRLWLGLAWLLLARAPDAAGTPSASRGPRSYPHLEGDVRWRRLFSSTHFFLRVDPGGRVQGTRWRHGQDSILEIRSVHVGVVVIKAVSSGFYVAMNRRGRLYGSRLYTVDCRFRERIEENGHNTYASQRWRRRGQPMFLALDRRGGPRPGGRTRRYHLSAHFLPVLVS
# ZTA counter: counter-screen for EBNA-1 inhibitors: inhibitors of Epstein-Barr virus ZTA. 320,000 tested, 0.15% active. AID 2234. ZTA-DNA binding, fluorescence polarization. inhibition, % at 11 µM. P03206; in the data active = inhibition above about 33%
# Target sequence (P03206 whole entry, looked up): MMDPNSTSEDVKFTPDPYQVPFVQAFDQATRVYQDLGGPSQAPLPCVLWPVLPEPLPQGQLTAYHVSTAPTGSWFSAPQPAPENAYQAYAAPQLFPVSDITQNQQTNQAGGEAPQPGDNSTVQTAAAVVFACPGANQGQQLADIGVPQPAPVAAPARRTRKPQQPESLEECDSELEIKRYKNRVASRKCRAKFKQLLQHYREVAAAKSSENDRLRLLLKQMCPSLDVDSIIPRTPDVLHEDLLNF
# GRIN3A LBD mod: modulates the human NR3A ligand-binding domain; 340,000 tested, 2.5% active; Tm shift relative to glycine control, % at 25 µM; NR3A LBD differential scanning fluorimetry, Tm shift; 0% = protein alone, 100% = glycine-bound protein; AID 1259313;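 active = melting temperature shift of at least 10% of the positive control shift, at one fixed dose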
# * hit, by the source's call; . = no result given. Compounds with a hit are over-represented: about 3.6% of the library has one in this group of screens.
SMILES,EBNA-1 inhibitor,HCV NS3 hel inh,FID counter,FGF22 binding,ZTA counter,GRIN3A LBD mod
CCCCNC(=O)c1sc(=S)n2c1[nH]c(=O)c1ccc(C(=O)NCCc3ccc(OC)c(OC)c3)cc12,-0.2,-8.0,-25.4,.,5.5,-3.3
C[C@H]1CN([C@@H](C)CO)S(=O)(=O)c2ccc(-c3cncnc3)cc2O[C@@H]1CN(C)C(=O)Cc1ccccc1,.,.,.,0.0,.,.
COc1ccc(NC(=O)C2CC(=O)N(CCc3ccc(Cl)cc3)C2)cc1 (stereo unspecified),1.3,-10.1,-36.1,-0.1,-3.1,11.7*
O=C(CN1c2ccccc2Sc2ccccc21)NNC(=O)Nc1cccc(Cl)c1,7.5,-15.8,0.2,0.0,-9.5,18.4*
Cc1ccccc1-c1ccc(C2[C@@H]3CN(Cc4ccc5c(c4)OCO5)C[C@H]2N3)cc1 (stereo partly specified),.,.,.,0.1,.,.
Cc1ccc2c(C)c(C(=O)Nc3ccc(S(N)(=O)=O)cc3)oc2c1C,8.3,-14.1,5.3,0.1,8.6,-0.9
COCCn1c(=NC(=O)c2sc3ccccc3c2Cl)sc2cc(S(N)(=O)=O)ccc21,1.8,5.9,4.5,-0.1,-5.5,23.1*
COc1ccc(-c2ccc(NC(=O)c3ccco3)cc2)nn1,-1.1,.,.,1.8*,6.2,.
COc1ccc(NC(=O)Nc2ccc3c(c2)C(=O)N([C@H](C)CO)C[C@@H](C)[C@H](CN(C)C(=O)NC2CCCCC2)OCCCC[C@H](C)O3)cc1,.,.,.,14.7*,.,.
CCN1C(=O)C(CC(=O)Nc2ccc(F)cc2)N(CCc2ccc(OC)cc2)C1=S (stereo unspecified),5.4,-23.6,1.9,44.0*,2.2,-1.5
CCCC#Cc1ccc([C@H]2[C@@H](CO)N(C(=O)C3CCCC3)[C@H]2C#N)cc1,.,.,.,-0.3,.,.
Cc1noc(C)c1S(=O)(=O)Nc1ccc2c(c1)C(=O)N([C@@H](C)CO)C[C@@H](C)[C@H](CN(C)S(C)(=O)=O)OCCCC[C@@H](C)O2,.,.,.,0.0,.,.
CCOc1cc(C(=S)N2CCOCC2)ccc1OS(=O)(=O)c1ccccc1,8.0,1.6,2.8,.,-3.4,11.0*
COc1ccc(S(=O)(=O)N[C@H]2CC[C@@H](CC(=O)N3CCc4ccccc4C3)O[C@@H]2CO)cc1,.,.,.,-0.1,.,.
Nc1nonc1-n1nnc(C(=O)N/N=C/c2ccco2)c1CSc1ccc(Cl)cc1,.,.,.,-0.4,.,.
C[C@H](CO)N1C[C@H](C)[C@H](CN(C)S(=O)(=O)c2ccc(F)cc2)OCCCC[C@H](C)Oc2ccc(NC(=O)Nc3ccc(F)cc3)cc2C1=O,.,.,.,0.1,.,.
Cc1ccc(NC(=O)c2cc(-c3cc(Cl)ccc3O)n[nH]2)cc1C,.,0.0,-10.8,-0.2,.,29.2*
CC(=O)NNC(=O)c1sc(=S)n2c1[nH]c(=O)c1sccc12,-3.5,0.8,-1.4,43.0*,-6.4,-11.6
Cc1cc(-c2nnc(SCC(=O)c3ccc4c(c3)OCCO4)o2)no1,1.1,1.5,-1.2,44.4*,-9.3,-0.1
CC(C)c1ccc(NC(=O)CNS(=O)(=O)c2ccc(F)cc2)cc1,-5.4,4.1,-12.2,43.2*,-2.3,-0.9
Cc1ccc2nc(NC(=O)c3ccc(Br)o3)sc2c1,-8.5,-0.1,2.6,0.1,-3.3,18.4*
COc1cc(C(=O)N(Cc2ccccc2)c2cccc(C)c2)ccc1OC(F)F,-4.1,-5.0,-45.2,-0.1,7.5,14.1*
Cc1sc2ncnc(N/N=C/c3ccc(O)cc3)c2c1C,-8.0,-6.6,4.2,0.1,-9.2,35.0*
CCc1ccc(NC(=O)c2ccc(NC3=NC4CS(=O)(=O)CC4S3)cc2)cc1 (stereo unspecified),6.1,-2.3,-22.4,0.0,-1.3,12.7*
N/C(=N\OC(=O)c1cccc(Br)c1)c1ccccc1,-11.6,5.7,-0.4,.,-3.1,10.1*
SMILES,EBNA-1 inhibitor,HCV NS3 hel inh,FID counter,FGF22 binding,ZTA counter,GRIN3A LBD mod
Oc1cnn(-c2ccccc2)c1,17.4,-9.3,0.3,.,15.2,15.0*
O=C(CC1CCCC1)Nc1cccc(Br)c1,3.5,-10.9,-11.1,-0.4,-2.9,-8.7
C[C@H](CO)N1C[C@H](C)[C@H](CN(C)Cc2ccccc2)Oc2cc(C3=CCCC3)ccc2S1(=O)=O,.,.,.,0.1,.,.
O=C(Nc1ccc([N+](=O)[O-])cc1)Nc1ccon1,-10.2,-3.6,-0.4,0.2,11.3,-2.7
C[C@@H]1CN([C@@H](C)CO)C(=O)c2c(c3ccccc3n2C)-c2ccccc2CO[C@@H]1CN(C)C(=O)c1ccccc1,.,.,.,-0.2,.,.
COc1cccc(/C=C/C(=O)OCC(=O)Nc2ccc(S(=O)(=O)N3CCCC3)cc2)c1,-8.4,1.2,-17.5,0.0,-1.1,-2.5
